Measured values published in ChEMBL document CHEMBL4257586, “Polyheteroaryl Oxazole/Pyridine-Based Compounds Selected in Vitro as G-Quadruplex Ligands Inhibit Rock Kinase and Exhibit Antiproliferative Activity” (J Med Chem, 2018).
The source made the active and inactive calls. The calls are words filed in the database; no cut-off is given here.

Experiments:
HeLa [1] = experiment: Induction of double stranded DNA breaks in human HeLa cells assessed as gamma-H2Ax phosphorylation at 2 uM after 24 to 48 hrs by Hoechst 33342 staining-based laser confocal microscopy; assay type: functional, cell-based
Quadruplex DNA [2] = experiment: Binding affinity to 6-FAM labeled human proto-oncogene sequence FMycT G-quadruplex DNA assessed as change in melting temperature at 1 uM in presence of K+ buffer (1 mM KCl, 99 mM LiCl, 10 mM Li cacodylate) by FRET assay; assay type: nucleic-acid assay
How it was run: (§1)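 FRET melting in duplicate. Dual-labelled oligo (6-FAM/TAMRA) at 0.2 μM with ligand at 1 μM, in 10 mM Li cacodylate pH 7.2. Buffer was 10 mM KCl + 90 mM LiCl for F21T and 1 mM KCl + 99 mM LiCl for FMycT. Sample annealed 90 °C 5 min, cooled to 4 °C overnight. Equilibrated 5 min at 25 °C, then ramped 0.5 °C/min to 95 °C. FAM read 492/516 nm, normalized; Tm taken at the fitted inflection point.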

dsDNA [3] = experiment: Binding affinity to duplex 26 DNA (unknown origin) assessed as change in melting temperature at 1 uM by FRET; assay type: nucleic-acid assay
HeLa [4] = experiment: Induction of double stranded DNA breaks in human HeLa cells assessed as gamma-H2Ax phosphorylation at 1 uM after 24 to 48 hrs by Hoechst 33342 staining-based laser confocal microscopy; assay type: functional, cell-based
Quadruplex DNA [5] = experiment: Binding affinity to 6-FAM labeled human telomeric F21T G-quadruplex DNA assessed as change in melting temperature at 1 uM in K+ rich buffer (10 mM KCl, 90 mM LiCl, 10 mM Li cacodylate) by FRET assay; assay type: nucleic-acid assay; how it was run: as §1
[6] = biological target: T1, Rho-associated protein kinase (Homo sapiens) (UniProt O75116+Q13464); experiment: Inhibition of ROCK in human Hela cells assessed as formation of long neurite-like extensions at 2 uM by phalloidin-based immunofluorescence assay; assay type: cell-based
How it was run: (§2)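 HeLa cells on glass coverslips treated overnight at 2 μM or with DMSO control, then fixed in 4% formaldehyde for 10 min at 37 °C. Actin stained with phalloidin; α-tubulin or anti-phospho-Tyr focal points also labelled, plus DNA. Imaged by confocal microscopy.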

Homo sapiens [7] = organism: Homo sapiens; experiment: Selectivity index, ratio of IC50 for inhibition of ROCK1 (unknown origin) to IC50 for inhibition of ROCK2 (unknown origin)
HeLa [8] = experiment: Cytotoxicity against human HeLa cells assessed as reduction in organization of stress fibers at 1 uM after 24 to 48 hrs by Hoechst 33342 staining-based laser confocal microscopy; assay type: functional, cell-based
Quadruplex DNA [9] = experiment: Binding affinity to 22AG G-quadruplex DNA (unknown origin) by fluorescence spectrophotometric analysis; assay type: nucleic-acid assay
How it was run: (§3)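 Fluorescence titration in 10 mM lithium cacodylate pH 7.2 with 100 mM KCl, 1 cm quartz cell. Ligand at 0.5 μM, excited at 330 or 340 nm, with increasing DNA added (22AG, c-Myc or ds26). Emission over 340/350–650 nm plotted against DNA concentration and fitted by Hill equation to give apparent Ka (1:1).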

Myotonin-protein kinase = biological target: T2, Myotonin-protein kinase (Homo sapiens, UniProt Q09013); experiment: Inhibition of DMPK (unknown origin) by ATP competition assay
T2 sequence (Q09013 whole entry): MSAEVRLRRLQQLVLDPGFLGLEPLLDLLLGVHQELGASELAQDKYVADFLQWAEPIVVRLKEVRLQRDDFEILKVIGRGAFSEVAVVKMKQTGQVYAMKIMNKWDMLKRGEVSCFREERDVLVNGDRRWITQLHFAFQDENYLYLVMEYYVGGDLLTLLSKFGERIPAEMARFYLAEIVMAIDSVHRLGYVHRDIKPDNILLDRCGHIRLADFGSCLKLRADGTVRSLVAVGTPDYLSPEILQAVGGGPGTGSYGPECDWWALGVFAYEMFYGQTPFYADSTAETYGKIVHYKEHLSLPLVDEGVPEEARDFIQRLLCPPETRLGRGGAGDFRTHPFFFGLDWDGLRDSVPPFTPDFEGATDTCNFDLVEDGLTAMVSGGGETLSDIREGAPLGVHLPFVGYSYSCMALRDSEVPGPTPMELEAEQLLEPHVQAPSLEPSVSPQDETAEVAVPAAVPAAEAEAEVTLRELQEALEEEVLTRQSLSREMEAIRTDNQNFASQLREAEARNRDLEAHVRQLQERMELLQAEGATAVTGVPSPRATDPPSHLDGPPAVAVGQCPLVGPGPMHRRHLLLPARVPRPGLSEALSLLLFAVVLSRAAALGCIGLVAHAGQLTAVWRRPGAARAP
How it was run: (§4)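 Recombinant kinases assayed in duplicate by radioactive filter-binding assay with 33P-ATP; no-compound controls run and each plate validated by Z′. IC50 values determined.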

[10] = biological target: T1, Rho-associated protein kinase (Homo sapiens); experiment: Inhibition of ROCK in human Hela cells assessed as reduction in cell spreading at 2 uM by phalloidin-based immunofluorescence assay; how it was run: as §2
Homo sapiens [11] = organism: Homo sapiens; experiment: Selectivity index, ratio of IC50 for inhibition of DMPK (unknown origin) to IC50 for inhibition of ROCK2 (unknown origin)
[12] = biological target: T3, Rho-associated protein kinase 2 (Homo sapiens, UniProt O75116); experiment: Inhibition of ROCK2 (unknown origin) by ATP competition assay; how it was run: as §4
Target sequence in this assay (O75116 whole entry): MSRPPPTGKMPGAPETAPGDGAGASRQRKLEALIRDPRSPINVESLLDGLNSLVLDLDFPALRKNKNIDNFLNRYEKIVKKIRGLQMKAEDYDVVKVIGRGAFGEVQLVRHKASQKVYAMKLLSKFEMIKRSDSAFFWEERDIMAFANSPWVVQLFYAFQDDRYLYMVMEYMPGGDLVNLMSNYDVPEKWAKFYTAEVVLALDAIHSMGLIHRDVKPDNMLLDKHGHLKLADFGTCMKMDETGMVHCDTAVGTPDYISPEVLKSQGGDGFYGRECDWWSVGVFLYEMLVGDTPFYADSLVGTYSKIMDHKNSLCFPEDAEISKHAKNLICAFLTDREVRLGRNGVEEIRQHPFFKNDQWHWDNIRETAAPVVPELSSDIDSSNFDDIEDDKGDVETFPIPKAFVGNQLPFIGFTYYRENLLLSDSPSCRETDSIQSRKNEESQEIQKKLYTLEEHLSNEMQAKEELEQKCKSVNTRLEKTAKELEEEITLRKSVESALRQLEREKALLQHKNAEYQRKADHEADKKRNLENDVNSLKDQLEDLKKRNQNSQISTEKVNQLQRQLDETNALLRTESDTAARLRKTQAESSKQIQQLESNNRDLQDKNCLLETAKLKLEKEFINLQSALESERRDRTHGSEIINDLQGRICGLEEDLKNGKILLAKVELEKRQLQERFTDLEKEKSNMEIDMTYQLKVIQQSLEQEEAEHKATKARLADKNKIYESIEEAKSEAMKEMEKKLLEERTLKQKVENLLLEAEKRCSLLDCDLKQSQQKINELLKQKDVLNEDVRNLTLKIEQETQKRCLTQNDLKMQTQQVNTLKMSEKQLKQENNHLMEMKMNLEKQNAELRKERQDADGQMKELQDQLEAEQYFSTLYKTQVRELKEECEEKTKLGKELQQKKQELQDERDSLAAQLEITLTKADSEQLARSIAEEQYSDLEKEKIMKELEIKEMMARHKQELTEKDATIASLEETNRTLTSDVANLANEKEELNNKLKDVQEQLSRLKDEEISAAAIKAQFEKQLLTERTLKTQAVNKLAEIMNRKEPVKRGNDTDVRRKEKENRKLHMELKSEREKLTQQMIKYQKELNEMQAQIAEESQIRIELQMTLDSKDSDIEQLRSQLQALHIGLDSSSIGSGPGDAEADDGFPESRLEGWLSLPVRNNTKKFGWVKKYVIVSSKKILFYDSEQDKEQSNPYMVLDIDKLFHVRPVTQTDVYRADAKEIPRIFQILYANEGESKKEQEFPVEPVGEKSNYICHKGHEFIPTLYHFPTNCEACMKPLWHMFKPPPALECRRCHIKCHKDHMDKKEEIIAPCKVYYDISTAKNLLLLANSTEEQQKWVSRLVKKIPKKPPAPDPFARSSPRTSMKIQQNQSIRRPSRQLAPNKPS

Quadruplex DNA [13] = experiment: Binding affinity to c-Myc G-quadruplex DNA (unknown origin) by fluorescence spectrophotometric analysis; assay type: nucleic-acid assay; how it was run: as §3
[14] = biological target: Rho-associated protein kinase 1 (Homo sapiens, UniProt Q13464); experiment: Inhibition of ROCK1 (unknown origin) by ATP competition assay; how it was run: as §4
dsDNA [15] = experiment: Binding affinity to duplex 26 DNA (unknown origin) by fluorescence spectrophotometric analysis; assay type: nucleic-acid assay; how it was run: as §3
A-375 = experiment: Induction of double stranded DNA breaks in human A375 cells assessed as gamma-H2Ax phosphorylation at 1 uM after 24 to 48 hrs by Hoechst 33342 staining-based laser confocal microscopy; assay type: functional, cell-based
[16] = biological target: T3, Rho-associated protein kinase 2; experiment: Inhibition of ROCK2 in human HeLa cells assessed as reduction in MYPT1 phosphorylation at Thr853 at 2 uM after 3 hrs by immunofluorescence assay; assay type: cell-based
How it was run: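 HeLa cells treated 3 h at 2 or 5 μM, with Y-27632 and untreated controls, then formaldehyde-fixed. Phospho-MYPT1 Thr853 or phospho-cofilin Ser3 immunostained with DNA. Confocal 0.5 μm slices plus z-projection, with acquisition settings fixed from the control.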
Target sequence in this assay (O75116 whole entry, looked up): as the sequence (O75116 whole entry) above

U-87 MG = experiment: Antiproliferative activity against human U87 cells after 72 hrs by MTS assay; assay type: functional, cell-based, U-87MG ATCC
How it was run: (§5)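 Cells seeded at day 0 in 96-well plates, serial compound dilutions added at day 1; viable cells read 72 h after drug addition by MTS tetrazolium assay, in triplicate. IC50 taken as concentration halving cell growth. One first trial, then two additional experiments on selected compounds.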

HeLa [17] = experiment: Antiproliferative activity against human HeLa cells after 72 hrs by MTS assay; assay type: functional, cell-based; how it was run: as §5
HeLa [18] = experiment: Induction of cell cycle arrest in human HeLa cells at 1 uM after 48 hrs by propidium iodide-staining based flow cytometry; assay type: functional
How it was run: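 HeLa cells serum-starved 96 h for synchronization, then released and treated 48 h. Fixed in ice-cold 70% ethanol 1 h, stained with propidium iodide 50 μg/mL plus RNase A 0.2 mg/mL for 15 min at 37 °C, and analyzed by FACS.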

T1 sequence (O75116 whole entry, looked up): as the sequence (O75116 whole entry) above
T1 sequence (Q13464 whole entry, looked up): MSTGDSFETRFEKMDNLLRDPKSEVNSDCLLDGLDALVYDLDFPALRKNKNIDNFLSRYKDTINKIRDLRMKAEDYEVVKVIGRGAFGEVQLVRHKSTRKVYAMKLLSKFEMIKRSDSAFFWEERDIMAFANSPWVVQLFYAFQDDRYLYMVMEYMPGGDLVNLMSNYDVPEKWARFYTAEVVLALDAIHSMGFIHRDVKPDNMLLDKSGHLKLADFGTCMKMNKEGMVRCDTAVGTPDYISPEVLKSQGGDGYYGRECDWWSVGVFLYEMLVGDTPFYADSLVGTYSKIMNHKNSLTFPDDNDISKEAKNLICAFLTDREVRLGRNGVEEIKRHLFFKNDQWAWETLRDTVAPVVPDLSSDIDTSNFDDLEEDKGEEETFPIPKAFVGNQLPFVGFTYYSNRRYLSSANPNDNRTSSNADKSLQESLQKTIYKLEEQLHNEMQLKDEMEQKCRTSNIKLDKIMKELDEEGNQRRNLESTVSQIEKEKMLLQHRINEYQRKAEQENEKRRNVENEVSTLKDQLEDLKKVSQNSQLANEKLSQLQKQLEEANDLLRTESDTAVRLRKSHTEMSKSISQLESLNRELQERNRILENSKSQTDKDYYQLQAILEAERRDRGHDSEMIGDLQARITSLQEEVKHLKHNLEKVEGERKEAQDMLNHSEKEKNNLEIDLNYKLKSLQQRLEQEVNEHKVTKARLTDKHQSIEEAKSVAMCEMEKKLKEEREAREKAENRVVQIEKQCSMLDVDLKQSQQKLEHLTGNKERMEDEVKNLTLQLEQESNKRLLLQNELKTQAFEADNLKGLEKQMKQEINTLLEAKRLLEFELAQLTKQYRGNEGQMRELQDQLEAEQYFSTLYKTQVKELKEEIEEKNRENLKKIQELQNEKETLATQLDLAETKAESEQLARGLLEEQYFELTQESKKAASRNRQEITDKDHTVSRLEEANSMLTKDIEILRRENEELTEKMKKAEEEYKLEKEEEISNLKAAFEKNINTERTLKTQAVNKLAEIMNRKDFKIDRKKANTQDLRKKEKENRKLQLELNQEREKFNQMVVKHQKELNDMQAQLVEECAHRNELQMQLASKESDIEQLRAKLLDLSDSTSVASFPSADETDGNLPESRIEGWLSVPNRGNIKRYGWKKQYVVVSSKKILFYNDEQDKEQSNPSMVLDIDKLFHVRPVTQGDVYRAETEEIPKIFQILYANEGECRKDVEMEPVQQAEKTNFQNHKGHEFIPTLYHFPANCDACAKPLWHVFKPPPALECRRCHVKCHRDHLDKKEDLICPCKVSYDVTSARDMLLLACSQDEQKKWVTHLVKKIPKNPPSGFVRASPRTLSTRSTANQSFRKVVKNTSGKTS
Sequence of Rho-associated protein kinase 1 (Q13464 whole entry): as the sequence (Q13464 whole entry, looked up) above

ΔTm (Quadruplex DNA [2]) [°C] | Activity (dsDNA [3]) | ΔTm (Quadruplex DNA [5]) [°C] | inhibition [6] | Ratio IC50 (Homo sapiens [7]) | Activity (Quadruplex DNA [9]) | Ka (Quadruplex DNA [9]) [×10⁶ /M] | IC50 (Myotonin-protein kinase) [nM] | inhibition [10] | Ratio IC50 (Homo sapiens [11]) | IC50 [12] [nM] | Activity (Quadruplex DNA [13]) | Ka (Quadruplex DNA [13]) [×10⁶ /M] | IC50 [14] [nM] | Ka (dsDNA [15]) [×10⁶ /M] | inhibition [16] | SMILES | Activity (HeLa [1]) | Activity (HeLa [4]) | Activity (HeLa [8]) | Activity (A-375) | also measured
3.4 to 6.4 | inactive | 6 to 9 | Active | > 50 | Dose-dependent effect | 2.5 | > 1000 | Active | > 50 | 20 | Dose-dependent effect | 22 | > 1000 | 1 | – | CN(C)CCOc1cc(-c2ncc(-c3cccc(-c4cnco4)n3)o2)nc(-c2ncc(-c3cccc(-c4cnco4)n3)o2)c1 | inactive | inactive | Active | – | –
3.4 to 6.4 | inactive | 6 to 9 | Active | > 50 | Dose-dependent effect | 6.7 | > 1000 | Active | > 50 | 29 | Dose-dependent effect | 19 | > 1000 | 0.9 | Active | c1cc(-c2cnco2)nc(-c2cnc(-c3cccc(-c4ncc(-c5cccc(-c6cnco6)n5)o4)n3)o2)c1 | inactive | inactive | Active | inactive | IC50 (U-87 MG): 440 nM; IC50 (HeLa [17]): 257 nM; Activity (HeLa [18]): inactive
– | inactive | 6 to 9 | Active | 1.4 | Dose-dependent effect | 3.9 | > 1000 | Active | 1.4 | 851 | Dose-dependent effect | 16 | > 1000 | 3 | Active | c1cc(-c2cnco2)nc(-c2cnc(-c3cccc(-c4cccc(-c5ncc(-c6cccc(-c7cnco7)n6)o5)n4)n3)o2)c1 | inactive | inactive | Active | inactive | IC50 (U-87 MG): 246 nM; IC50 (HeLa [17]): 134 nM; Activity (HeLa [18]): inactive
